# Measurements of several laboratories.
SMILES,target or system,assay,system,conditions,endpoint,result
COc1ccc(N=Nc2c(N)nn3c(-c4ccc(Cl)cc4Cl)cc(-c4ccc(OCc5ccccc5)cc4)nc23)cc1,Enterobacter cloacae,microbial killing,ATCC23355,,MBC,250 µg/mL
O=C(Nc1cccc(-c2cn(Cc3ccc(Cl)cc3)nn2)c1)Nc1ccccc1Br,NCI-H1299,"cell growth or viability, CCK-8",,"50 µM, 72 h",viability,130%
Cc1ccc(N=Nc2c(N)nn3c(-c4ccc(Cl)cc4Cl)cc(-c4ccc(OCc5ccccc5)cc4)nc23)cc1,Enterobacter cloacae,microbial killing,ATCC23355,,MBC,62.5 µg/mL
CC[C@H]1OC(=O)[C@H](C)[C@@H](O[C@H]2C[C@@](C)(OC)[C@@H](O)[C@H](C)O2)[C@H](C)[C@@H](O[C@@H]2O[C@H](C)C[C@H](N(C)C)[C@H]2O)[C@](C)(O)C[C@@H](C)CN(C)[C@H](C)[C@@H](O)[C@]1(C)O,Serratia marcescens,microbial growth,ATCC8100,,MIC,< 98 µg/mL
CN(C)CCNC(=O)c1ccc(-c2nc3ccc4[nH]ncc4c3c3c2CCCC3)c(F)c1,22Rv1,cell growth or viability,,72 h,GI50,1.28 µM
O=C(NCc1cn(Cc2ccc(Cl)cc2)nn1)Nc1ccccc1Br,NCI-H1299,"cell growth or viability, CCK-8",,"50 µM, 72 h",viability,90.7%
COc1ccc(NC(=O)NCc2cn(Cc3ccc(Br)cc3)nn2)cc1,NCI-H1299,"cell growth or viability, CCK-8",,"50 µM, 72 h",viability,91.9%
O=C(Nc1ccc(-c2cn(Cc3ccc(Br)cc3)nn2)cc1)Nc1ccccc1Br,NCI-H1299,"cell growth or viability, CCK-8",,"50 µM, 72 h",viability,115%
Nc1nn2c(-c3ccco3)cc(-c3ccc(OCc4ccccc4)cc3)nc2c1N=Nc1ccc(F)cc1,Enterobacter cloacae,microbial killing,ATCC23355,,MBC,62.5 µg/mL
COc1ccc(NC(=O)NCc2cn(Cc3ccc(Cl)cc3)nn2)cc1,NCI-H1299,"cell growth or viability, CCK-8",,"50 µM, 72 h",viability,79.3%
Cc1ccc2[nH]nc(-c3nnc(Nc4ccc(C(F)(F)F)cc4)s3)c2c1,Serratia marcescens,microbial growth,ATCC8100,,MIC,62.8 µg/mL
O=C(Nc1ccc(Cl)cc1)Nc1cccc(-c2cn(Cc3cccc(Br)c3)nn2)c1,NCI-H1299,"cell growth or viability, CCK-8",,"50 µM, 72 h",viability,94.7%
Cc1n[nH]c2ccc3nc(-c4ccc(C(=O)NCCN(C)C)cc4)c4c(c3c12)CCCCC4,22Rv1,cell growth or viability,,72 h,GI50,7.15 µM
COc1ccc(NC(=O)Nc2cccc(-c3cn(Cc4ccc(C)cc4)nn3)c2)cc1,NCI-H1299,"cell growth or viability, CCK-8",,"50 µM, 72 h",viability,156%
O=C(Nc1ccc(-c2cn(Cc3ccc(Cl)cc3)nn2)cc1)Nc1ccccc1Br,NCI-H1299,"cell growth or viability, CCK-8",,"50 µM, 72 h",viability,109%
Nc1nn2c(-c3ccc(Cl)cc3Cl)cc(-c3ccc(OCc4ccccc4)cc3)nc2c1N=Nc1ccc(F)cc1,Enterobacter cloacae,microbial killing,ATCC23355,,MBC,62.5 µg/mL
O=C(Nc1ccc(Cl)cc1)Nc1ccc(-c2cn(Cc3ccc(Cl)cc3)nn2)cc1,NCI-H1299,"cell growth or viability, CCK-8",,"50 µM, 72 h",viability,88.1%
CN(C)CCNC(=O)c1ccc(-c2nc3ccc4[nH]ncc4c3c3c2CCCCC3)cc1,22Rv1,cell growth or viability,,72 h,GI50,4.12 µM
